Reference: ChEMBL document CHEMBL2331499, “N2-Trimethylacetyl substituted and unsubstituted-N4-phenylsubstituted-6-(2-pyridin-2-ylethyl)-7H-pyrrolo[2,3-d]pyrimidine-2,4-diamines: design, cellular receptor tyrosine kinase inhibitory activities and in vivo evaluation as antiangiogenic, antimetastatic and antitumor agents” (Bioorg Med Chem, 2013)
The source made the active and inactive calls. The rule behind the calls is not given here.

Experiments:
[1] = tested on: Mus musculus; test: Toxicity in Ncr nu/nu mouse assessed as body weight loss at […], ip administered twice weekly measured for 6 weeks by whole animal toxicity assay; type: organism-based; conditions: in vivo, 1008 h
[2] = molecular target: Platelet-derived growth factor receptor beta (Homo sapiens, UniProt P09619); test: Inhibition of PDGF-BB-induced PDGFR beta phosphorylation in human SF539 cells overexpressing PDGFR beta pretreated for 60 mins prior to PDGF-BB addition measured after 10 mins by phosphotyrosine ELISA cytoblot analysis; type: cell-based, SF-539
[3] = tested on: B16-F10; test: Antitumor activity against GFP-tagged mouse B16F10 cells isografted into syngeneic athymic Ncr nu/nu mouse assessed as decrease in tumor growth rate at […], ip administered twice weekly starting from day 8 post-tumor inoculation; type: functional, organism-based
[4] = molecular target: T1, Vascular endothelial growth factor receptor 1 (Homo sapiens, UniProt P17948); test: Inhibition of VEGF-induced VEGFR1 phosphorylation in human A498 cells overexpressing Flt-1 pretreated for 60 mins prior to VEGF addition measured after 10 mins by phosphotyrosine ELISA cytoblot analysis; type: cell-based
[5] = molecular target: T2, Vascular endothelial growth factor receptor 2 (Homo sapiens, UniProt P35968); test: Ratio of compound IC50 to semaxanib IC50 for VEGF-induced VEGFR2 phosphorylation in human U251 cells overexpressing Flk-1 by phosphotyrosine ELISA cytoblot analysis; type: cell-based; conditions: U-251
In short: (§1)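 Cells at 60–75% confluence serum-starved 18 h, then pretreated 60 min with serial compound dilutions starting at 10 before growth factor stimulation. Cells fixed 30 min at 60 °C, then 70% ethanol 30 min, blocked with 1% BSA in TBS 1 h, HRP-anti-phosphotyrosine overnight, luminol ELISA substrate; light emission imaged.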

[6] = molecular target: Epidermal growth factor receptor (Homo sapiens, UniProt P00533); type: cell-based, A-431;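 also: EGF-stimulated EGFR phosphorylation in human A431 cells, compound preincubation 60 min before EGF, phosphotyrosine ELISA cytoblot read 10 min after stimulation, inhibition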
[7] = Toxicity in ip dosed Ncr nu/nu mouse assessed as maximum tolerated dose administered twice weekly by whole animal toxicity assay; type: organism-based; conditions: in vivo
[8] = tested on: Chorioallantoic membrane; test: Inhibition of VEGF165/bFGF-induced angiogenesis in chicken chorioallantoic membrane assessed a s decrease in number of vessels formed treated 8 hrs after VEGF/bFGF addition measured after 48 hrs by dissecting microscopic analysis; type: functional; conditions: Gallus gallus
[9] = tested on: B16-F10; test: Antitumor activity against GFP-tagged mouse B16F10 cells isografted into syngeneic athymic Ncr nu/nu mouse assessed as decrease in tumor volume at […], ip administered twice weekly starting from day 8 post-tumor inoculation; type: functional, organism-based
[10] = tested on: Chorioallantoic membrane; test: Ratio of semaxanib IC50 to compound IC50 for VEGF165/bFGF-induced angiogenesis in chicken chorioallantoic membrane by dissecting microscopic analysis; type: functional; conditions: Gallus gallus
[11] = tested on: B16-F10; test: Antimetastatic activity against GFP-tagged mouse B16F10 cells isografted into syngeneic athymic Ncr nu/nu mouse assessed as decrease in number of B16F10 lung metastases at […], ip administered twice weekly starting from day 8 post-tumor inoculation by hematoxylin-eosin staining; type: functional, organism-based
[12] = tested on: Mus musculus; test: Toxicity in Ncr nu/nu mouse assessed as body weight loss at 15 to 20 mg/kg, ip administered twice weekly measured for 6 weeks by whole animal toxicity assay; type: organism-based; set-up: dose 15-20 mg/kg, route intraperitoneal; conditions: in vivo, 1008 h
[13] = tested on: A-431; test: Cytotoxicity against human A431 cells overexpressing EGFR assessed as inhibition of cell proliferation treated for 12 hrs measured after 36 hrs by CYQUANT dye based assay; type: functional
[14] = tested on: B16-F10; test: Antiangiogenic activity against GFP-tagged mouse B16F10 cells isografted into syngeneic athymic Ncr nu/nu mouse assessed as decrease in vascular density at […], ip administered twice weekly starting from day 8 post-tumor inoculation; type: functional, organism-based
[15] = molecular target: T2, Vascular endothelial growth factor receptor 2; type: cell-based, U-251
[16] = tested on: Mus musculus; test: Toxicity in Ncr nu/nu mouse assessed as body weight loss at 7.5 to 10 mg/kg, ip administered twice weekly measured for 6 weeks by whole animal toxicity assay; type: organism-based; set-up: dose 7.5-10 mg/kg, route intraperitoneal; conditions: in vivo, 1008 h
[17] = molecular target: T1, Vascular endothelial growth factor receptor 1; test: Ratio of compound IC50 to CB676475 IC50 for VEGF-induced VEGFR1 phosphorylation in human A498 cells overexpressing Flt-1 by phosphotyrosine ELISA cytoblot analysis; type: cell-based; in short: as §1
[18] = tested on: A-431; test: Ratio of cisplatin IC50 to compound IC50 for human A431 cells overexpressing EGFR by CYQUANT dye based assay
[19] = tested on: B16-F10; test: Antiangiogenic activity against GFP-tagged mouse B16F10 cells isografted into syngeneic athymic Ncr nu/nu mouse assessed as decrease in vascular density at 10 mg/kg, ip administered twice weekly starting from day 8 post-tumor inoculation; type: functional, organism-based; set-up: dose 10 mg/kg
[20] = tested on: B16-F10; test: Antitumor activity against GFP-tagged mouse B16F10 cells isografted into syngeneic athymic Ncr nu/nu mouse assessed as decrease in tumor volume at 10 mg/kg, ip administered twice weekly starting from day 8 post-tumor inoculation; type: functional, organism-based; set-up: dose 10 mg/kg
In short: (§2)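 Mice bearing subcutaneous GFP-tagged B16-F10 tumors; treatment began once most tumors were caliper-measurable (day 8) after random sorting into groups. Dosing 10 mg/kg IP every Monday AM and Thursday PM; sham animals received water. Tumor length, width and depth measured Mon/Wed/Fri; volume = L×W×D; growth rate by linear regression. n = 7–10.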

[21] = tested on: B16-F10; test: Antimetastatic activity against GFP-tagged mouse B16F10 cells isografted into syngeneic athymic Ncr nu/nu mouse assessed as decrease in number of B16F10 lung metastases at 10 mg/kg, ip administered twice weekly starting from day 8 post-tumor inoculation by hematoxylin-eosin staining; type: functional, organism-based; set-up: dose 10 mg/kg
[22] = tested on: B16-F10; test: Antitumor activity against GFP-tagged mouse B16F10 cells isografted into syngeneic athymic Ncr nu/nu mouse assessed as decrease in tumor growth rate at 10 mg/kg, ip administered twice weekly starting from day 8 post-tumor inoculation; type: functional, organism-based; set-up: dose 10 mg/kg; in short: as §2
[23] = tested on: Chorioallantoic membrane; test: Ratio of compound IC50 to semaxanib IC50 for VEGF165/bFGF-induced angiogenesis in chicken chorioallantoic membrane by dissecting microscopic analysis; type: functional; conditions: Gallus gallus

T1 sequence (P17948 whole entry): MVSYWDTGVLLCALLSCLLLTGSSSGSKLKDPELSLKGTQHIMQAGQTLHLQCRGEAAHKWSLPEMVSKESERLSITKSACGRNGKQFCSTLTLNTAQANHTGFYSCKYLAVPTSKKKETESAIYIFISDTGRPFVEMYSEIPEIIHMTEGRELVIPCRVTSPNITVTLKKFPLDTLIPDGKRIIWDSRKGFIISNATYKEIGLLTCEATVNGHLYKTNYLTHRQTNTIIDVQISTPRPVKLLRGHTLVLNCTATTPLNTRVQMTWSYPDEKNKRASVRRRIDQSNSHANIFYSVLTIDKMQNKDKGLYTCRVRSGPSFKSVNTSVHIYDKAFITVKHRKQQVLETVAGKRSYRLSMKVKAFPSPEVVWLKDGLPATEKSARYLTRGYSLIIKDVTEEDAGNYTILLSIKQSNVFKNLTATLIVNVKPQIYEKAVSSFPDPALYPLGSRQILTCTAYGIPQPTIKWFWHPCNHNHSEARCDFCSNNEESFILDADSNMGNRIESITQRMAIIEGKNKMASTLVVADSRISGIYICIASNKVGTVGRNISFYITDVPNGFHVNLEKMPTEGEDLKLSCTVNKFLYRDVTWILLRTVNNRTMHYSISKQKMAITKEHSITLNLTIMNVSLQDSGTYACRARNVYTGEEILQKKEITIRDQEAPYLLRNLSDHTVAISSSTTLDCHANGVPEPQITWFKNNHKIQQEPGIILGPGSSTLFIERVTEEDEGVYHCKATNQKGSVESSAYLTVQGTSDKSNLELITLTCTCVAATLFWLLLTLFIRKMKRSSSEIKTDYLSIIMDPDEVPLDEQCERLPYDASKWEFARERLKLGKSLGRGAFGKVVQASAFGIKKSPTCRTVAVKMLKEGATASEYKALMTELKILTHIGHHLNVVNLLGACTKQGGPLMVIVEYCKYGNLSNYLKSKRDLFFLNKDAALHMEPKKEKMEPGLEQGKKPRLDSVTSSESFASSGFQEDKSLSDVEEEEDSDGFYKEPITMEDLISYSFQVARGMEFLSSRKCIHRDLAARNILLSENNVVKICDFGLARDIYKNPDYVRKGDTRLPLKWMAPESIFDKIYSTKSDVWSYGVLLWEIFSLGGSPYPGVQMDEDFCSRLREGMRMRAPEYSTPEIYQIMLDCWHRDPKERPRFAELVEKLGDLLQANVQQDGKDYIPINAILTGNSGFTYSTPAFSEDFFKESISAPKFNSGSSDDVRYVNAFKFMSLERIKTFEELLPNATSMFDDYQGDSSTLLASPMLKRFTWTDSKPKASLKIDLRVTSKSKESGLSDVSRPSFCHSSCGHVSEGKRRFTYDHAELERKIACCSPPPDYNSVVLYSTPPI
T2 sequence (P35968 whole entry): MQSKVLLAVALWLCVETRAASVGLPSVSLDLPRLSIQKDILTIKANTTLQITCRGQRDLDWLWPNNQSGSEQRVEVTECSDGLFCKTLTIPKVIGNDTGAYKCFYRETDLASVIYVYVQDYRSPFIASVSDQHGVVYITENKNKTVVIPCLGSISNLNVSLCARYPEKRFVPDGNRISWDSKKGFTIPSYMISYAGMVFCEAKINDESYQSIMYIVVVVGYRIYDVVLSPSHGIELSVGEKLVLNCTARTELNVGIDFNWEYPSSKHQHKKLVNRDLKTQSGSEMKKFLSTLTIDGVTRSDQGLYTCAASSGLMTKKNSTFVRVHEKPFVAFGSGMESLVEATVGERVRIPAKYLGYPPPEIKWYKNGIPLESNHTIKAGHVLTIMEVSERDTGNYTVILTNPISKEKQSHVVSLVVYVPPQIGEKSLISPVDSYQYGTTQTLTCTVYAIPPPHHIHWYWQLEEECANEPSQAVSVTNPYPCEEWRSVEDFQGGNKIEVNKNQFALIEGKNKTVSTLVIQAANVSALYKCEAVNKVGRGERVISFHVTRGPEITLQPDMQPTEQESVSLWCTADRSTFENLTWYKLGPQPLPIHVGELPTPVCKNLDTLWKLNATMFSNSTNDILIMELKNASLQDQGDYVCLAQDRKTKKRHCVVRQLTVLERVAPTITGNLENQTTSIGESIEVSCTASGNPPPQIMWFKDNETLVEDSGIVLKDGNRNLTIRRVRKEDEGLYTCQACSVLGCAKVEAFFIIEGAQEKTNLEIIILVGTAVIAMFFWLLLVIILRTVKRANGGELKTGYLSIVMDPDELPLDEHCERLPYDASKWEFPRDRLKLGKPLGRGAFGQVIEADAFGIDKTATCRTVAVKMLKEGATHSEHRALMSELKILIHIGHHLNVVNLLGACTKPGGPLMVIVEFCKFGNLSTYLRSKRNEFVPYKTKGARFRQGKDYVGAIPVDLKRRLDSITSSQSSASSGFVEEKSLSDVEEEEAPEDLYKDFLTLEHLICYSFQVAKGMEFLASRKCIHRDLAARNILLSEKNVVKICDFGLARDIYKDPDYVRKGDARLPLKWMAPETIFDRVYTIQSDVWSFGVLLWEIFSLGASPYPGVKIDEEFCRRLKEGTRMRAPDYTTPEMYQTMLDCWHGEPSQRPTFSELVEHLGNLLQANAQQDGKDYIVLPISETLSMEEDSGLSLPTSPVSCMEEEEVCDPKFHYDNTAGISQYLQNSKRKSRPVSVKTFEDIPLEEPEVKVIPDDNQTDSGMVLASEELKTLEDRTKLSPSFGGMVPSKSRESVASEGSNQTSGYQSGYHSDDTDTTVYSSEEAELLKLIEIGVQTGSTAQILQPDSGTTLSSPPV
Sequence of Platelet-derived growth factor receptor beta (P09619 whole entry): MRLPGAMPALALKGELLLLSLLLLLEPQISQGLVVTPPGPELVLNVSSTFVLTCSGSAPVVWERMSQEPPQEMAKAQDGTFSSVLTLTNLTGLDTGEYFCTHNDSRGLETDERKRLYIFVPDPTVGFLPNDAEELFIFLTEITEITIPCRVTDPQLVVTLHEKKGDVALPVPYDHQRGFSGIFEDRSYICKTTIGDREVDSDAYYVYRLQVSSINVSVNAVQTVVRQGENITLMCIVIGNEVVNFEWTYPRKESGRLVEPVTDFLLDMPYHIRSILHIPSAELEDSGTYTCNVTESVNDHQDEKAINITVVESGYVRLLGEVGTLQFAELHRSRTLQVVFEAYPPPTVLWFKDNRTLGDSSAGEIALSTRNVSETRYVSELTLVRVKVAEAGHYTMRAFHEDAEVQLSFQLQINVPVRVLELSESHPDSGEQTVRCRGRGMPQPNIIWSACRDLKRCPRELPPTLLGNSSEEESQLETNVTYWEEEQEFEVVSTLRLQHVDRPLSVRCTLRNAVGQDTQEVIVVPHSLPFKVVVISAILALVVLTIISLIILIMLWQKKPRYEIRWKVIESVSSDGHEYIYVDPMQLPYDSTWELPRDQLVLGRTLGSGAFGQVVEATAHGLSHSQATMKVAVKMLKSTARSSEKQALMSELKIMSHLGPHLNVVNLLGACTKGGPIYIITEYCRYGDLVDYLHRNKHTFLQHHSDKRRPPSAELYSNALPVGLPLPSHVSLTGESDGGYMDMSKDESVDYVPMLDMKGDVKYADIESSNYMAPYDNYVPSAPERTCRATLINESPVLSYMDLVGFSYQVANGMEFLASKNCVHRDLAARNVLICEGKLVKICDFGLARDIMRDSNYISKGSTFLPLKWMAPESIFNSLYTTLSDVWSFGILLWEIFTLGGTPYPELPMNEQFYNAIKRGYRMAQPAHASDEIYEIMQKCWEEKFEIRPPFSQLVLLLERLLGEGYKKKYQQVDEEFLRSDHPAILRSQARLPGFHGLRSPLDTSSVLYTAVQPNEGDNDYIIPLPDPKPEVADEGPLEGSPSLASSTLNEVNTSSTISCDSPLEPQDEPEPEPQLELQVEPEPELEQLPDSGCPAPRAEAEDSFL
Sequence of Epidermal growth factor receptor (P00533 whole entry): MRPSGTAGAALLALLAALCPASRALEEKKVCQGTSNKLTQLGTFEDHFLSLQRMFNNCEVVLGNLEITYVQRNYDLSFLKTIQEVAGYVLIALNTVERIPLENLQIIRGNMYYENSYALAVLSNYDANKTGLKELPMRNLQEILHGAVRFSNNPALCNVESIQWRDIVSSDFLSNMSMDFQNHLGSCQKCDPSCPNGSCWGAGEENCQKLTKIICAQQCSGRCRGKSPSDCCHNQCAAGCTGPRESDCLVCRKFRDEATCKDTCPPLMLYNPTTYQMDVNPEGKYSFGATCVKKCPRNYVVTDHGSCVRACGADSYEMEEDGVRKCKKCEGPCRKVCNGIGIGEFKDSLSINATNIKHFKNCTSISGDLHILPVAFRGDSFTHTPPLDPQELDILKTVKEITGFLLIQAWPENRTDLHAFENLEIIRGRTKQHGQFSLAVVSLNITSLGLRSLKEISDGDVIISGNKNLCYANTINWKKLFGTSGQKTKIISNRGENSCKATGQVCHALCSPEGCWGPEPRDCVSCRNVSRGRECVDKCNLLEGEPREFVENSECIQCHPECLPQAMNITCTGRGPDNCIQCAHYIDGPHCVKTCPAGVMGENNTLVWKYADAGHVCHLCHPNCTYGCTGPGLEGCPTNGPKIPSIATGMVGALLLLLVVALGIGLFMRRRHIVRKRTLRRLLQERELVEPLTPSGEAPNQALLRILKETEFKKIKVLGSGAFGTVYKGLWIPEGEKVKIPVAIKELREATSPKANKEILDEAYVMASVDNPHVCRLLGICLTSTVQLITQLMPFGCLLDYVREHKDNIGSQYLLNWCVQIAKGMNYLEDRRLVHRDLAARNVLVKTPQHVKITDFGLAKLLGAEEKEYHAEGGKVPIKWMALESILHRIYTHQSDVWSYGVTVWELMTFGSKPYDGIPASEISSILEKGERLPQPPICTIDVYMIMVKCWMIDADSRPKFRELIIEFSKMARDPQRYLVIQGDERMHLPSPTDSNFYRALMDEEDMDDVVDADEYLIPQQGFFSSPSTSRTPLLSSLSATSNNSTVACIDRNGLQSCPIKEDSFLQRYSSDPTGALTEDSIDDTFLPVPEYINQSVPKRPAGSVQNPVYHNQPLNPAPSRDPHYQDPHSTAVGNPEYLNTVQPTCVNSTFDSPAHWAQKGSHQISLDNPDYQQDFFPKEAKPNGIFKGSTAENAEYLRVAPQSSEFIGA

For `Nc1nc(Nc2ccc(F)c(Br)c2)c2cc(CCc3ccccn3)[nH]c2n1`, the Activity [1] was 1%, the IC50 [2] was over 500 µM and the inhibition [3] was “Active”. For the same compound, the IC50 [4] was 93.6 µM, the Ratio IC50 [5] was 2.4 and the IC50 [6] was 85.9 µM. The MTD [7] was 12.5 mg/kg, the IC50 [8] was 0.07 µM and the inhibition [9] was “Active”. The Ratio IC50 [10] was 1.2, the inhibition [11] was “Active” and the Activity [12] was “Toxic”. The IC50 [13] was 12.2 µM, the inhibition [14] was “Active” and the IC50 [15] was 24.1 µM. For the same compound, the Activity [16] was “Non-toxic” and the Ratio IC50 [17] was 5.
For `CC(C)(C)C(=O)Nc1nc(Nc2ccc(F)c(C(F)(F)F)c2)c2cc(CCc3ccccn3)[nH]c2n1`, the IC50 [2] was over 500 µM, the IC50 [4] was 190 µM and the IC50 [6] was 26.9 µM. It also gave an IC50 [8] of 8.6 µM, an IC50 [13] of 1.9 µM and an IC50 [15] of 151 µM. For the same compound, the Ratio IC50 [17] was 5.
`Nc1nc(Nc2cccc(C(F)(F)F)c2)c2cc(CCc3ccccn3)[nH]c2n1` showed an IC50 [2] of over 500 µM, an IC50 [4] of over 200 µM and a Ratio IC50 [5] of 1.5. It also gave an IC50 [6] of 19.3 µM, an IC50 [8] of 1.09 µM and an IC50 [13] of 3.4 µM. The IC50 [15] was 16.7 µM.
In the case of `C#Cc1cccc(Nc2nc(N)nc3[nH]c(CCc4ccccn4)cc23)c1`, the IC50 [2] is reported as 331 µM, the IC50 [4] is reported as 103 µM and the IC50 [6] is reported as 19.9 µM. For the same compound, the IC50 [8] was 13.9 µM, the “Ratio IC50” value [18] was 8 and the IC50 [13] was 0.9 µM. For the same compound, the IC50 [15] was 43.6 µM and the Ratio IC50 [17] was 5.
`CC(C)(C)C(=O)Nc1nc(Nc2cccc(C(F)(F)F)c2)c2cc(CCc3ccccn3)[nH]c2n1` showed an IC50 [2] of over 500 µM, an IC50 [4] of 130 µM and a Ratio IC50 [5] of 1.5. The IC50 [6] was 12.8 µM, the IC50 [8] was 1.6 µM and the IC50 [13] was 2.9 µM. The IC50 [15] was 16.7 µM and the Ratio IC50 [17] was 5.
For `CN(Cc1cnc2nc(N)nc(N)c2n1)c1ccc(C(=O)N[C@@H](CCC(=O)O)C(=O)O)cc1`, the inhibition [19] was “Active”, the inhibition [20] was “Active” and the inhibition [21] was “Active”. For the same compound, the inhibition [22] was “Active”.
Compound `CC(C)(C)C(=O)Nc1nc(Nc2ccc(F)c(Br)c2)c2cc(CCc3ccccn3)[nH]c2n1` has an IC50 [2] of 89.7 µM, an IC50 [4] of over 200 µM and an IC50 [6] of 5.4 µM. It also gave an IC50 [8] of 0.9 µM, a Ratio IC50 [23] of 10 and an IC50 [13] of 1 µM. The IC50 [15] was over 200 µM.
For `Nc1nc(Nc2cccc(Br)c2)c2cc(CCc3ccccn3)[nH]c2n1`, the IC50 [2] was 13.4 µM, the IC50 [4] was over 50 µM and the IC50 [8] was 7.23 µM. The IC50 [13] was 19.6 µM and the IC50 [15] was 49.9 µM.
In the case of `C#Cc1cccc(Nc2nc(NC(=O)C(C)(C)C)nc3[nH]c(CCc4ccccn4)cc23)c1`, the IC50 [2] is reported as 430 µM, the IC50 [4] is reported as 156 µM and the IC50 [6] is reported as over 200 µM. The IC50 [8] was 3.2 µM, the IC50 [13] was 29.9 µM and the IC50 [15] was 126 µM. The Ratio IC50 [17] was 5.
`CC(C)(C)C(=O)Nc1nc(Nc2ccc(F)c(Cl)c2)c2cc(CCc3ccccn3)[nH]c2n1` showed an IC50 [2] of over 500 µM, an IC50 [4] of over 200 µM and an IC50 [6] of 16.3 µM. The IC50 [8] was 2 µM, the IC50 [13] was 2.6 µM and the IC50 [15] was 89.3 µM.
`Nc1nc(Nc2ccc(F)c(C(F)(F)F)c2)c2cc(CCc3ccccn3)[nH]c2n1` gave an IC50 [2] of over 500 µM, an IC50 [4] of over 200 µM and an IC50 [6] of 15.6 µM. The IC50 [8] was 14 µM, the IC50 [13] was 3.2 µM and the IC50 [15] was 124 µM.
`Nc1nc(Nc2ccc(F)c(Cl)c2)c2cc(CCc3ccccn3)[nH]c2n1` gave an IC50 [2] of over 500 µM, an IC50 [4] of over 200 µM and an IC50 [6] of 111 µM. For the same compound, the IC50 [8] was 11.3 µM, the IC50 [13] was 27 µM and the IC50 [15] was over 200 µM.
